In brackets after ≈: the same amount, converted by molar mass.
Tests used:
[1] = Unbound volume of distribution in rat; type: ADME; conditions: in vivo
[2] = Oral bioavailability in rat; type: ADME, organism-based; conditions: in vivo
[3] = Plasma clearance in rat; type: ADME
Z-138 = experiment: Antiproliferative activity against human Z138 cells incubated for 10 days by cell titer-glo assay; type: functional, cell-based; conditions: Z-138, 240 h
[4] = Solubility of the compound in FaSSIF at pH 7 at 200 uM incubated for 24 hrs by UV-vis detection based HPLC analysis; type: physicochemical
[5] = target: Protein arginine N-methyltransferase 5 (Homo sapiens, UniProt O14744); experiment: Inhibition of PRMT5 (unknown origin) assessed as inhibition of symmetric dimethylation of arginine incubated for 3 days by fluorescence based cellular target engagement assay
Sequence of Protein arginine N-methyltransferase 5 (O14744 whole entry): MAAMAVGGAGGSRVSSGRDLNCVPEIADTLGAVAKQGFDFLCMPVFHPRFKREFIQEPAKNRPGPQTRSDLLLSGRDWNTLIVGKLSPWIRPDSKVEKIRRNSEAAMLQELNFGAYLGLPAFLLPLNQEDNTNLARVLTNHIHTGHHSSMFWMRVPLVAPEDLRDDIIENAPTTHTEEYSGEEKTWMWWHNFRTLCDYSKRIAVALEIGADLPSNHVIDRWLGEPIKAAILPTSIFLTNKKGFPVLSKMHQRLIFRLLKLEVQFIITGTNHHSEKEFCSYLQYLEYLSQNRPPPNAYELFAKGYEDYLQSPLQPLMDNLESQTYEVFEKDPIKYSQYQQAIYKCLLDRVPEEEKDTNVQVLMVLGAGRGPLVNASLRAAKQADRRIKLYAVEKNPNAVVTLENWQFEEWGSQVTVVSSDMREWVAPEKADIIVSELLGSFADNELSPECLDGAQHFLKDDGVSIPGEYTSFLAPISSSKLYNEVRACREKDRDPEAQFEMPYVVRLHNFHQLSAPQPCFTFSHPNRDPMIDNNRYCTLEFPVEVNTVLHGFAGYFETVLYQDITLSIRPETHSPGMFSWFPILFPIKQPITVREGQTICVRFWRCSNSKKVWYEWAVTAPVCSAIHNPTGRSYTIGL
Outline: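 MCF-7 cells (4000/well, collagen-coated plates) in EMEM with 0.01 mg/mL insulin and 10% FBS; 10-point 1:3 titration from 10,000 nM; 3 days at 37 °C/5% CO2; fixed, permeabilized, anti-SDMA antibody, then Alexa488 anti-rabbit IgG plus Hoechst; nuclear fluorescence by high-content imaging versus DMSO; EC50 by four-parameter robust fit.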

[6] = Solubility of the compound in […] at pH 2 at 200 uM incubated for 24 hrs by UV-vis detection based HPLC analysis; type: physicochemical
Outline: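 10 mM DMSO stock added to 10 mM potassium phosphate buffer at pH 2 or pH 7, or FaSSIF pH 6.5, to 200 μM total; 24 h equilibration, filtration, then reverse-phase HPLC with UV–vis detection.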

[7] = MRT in rat; type: ADME; conditions: in vivo
[8] = Unbound clearance in rat; type: ADME; conditions: in vivo

SMILES	Vdu [1]	bioavailability [2]	clearance [3]	solubility at 24 h, 200 µM [4]	EC50 [5]	solubility at 24 h, 200 µM [6]	MRT [7]	CL free [8]	EC50 (Z-138)
Cc1nc(N)c2ccn([C@@H]3O[C@@H]4[C@H](Cc5ccc6cc(Br)c(N)nc6c5)CC[C@]4(O)[C@H]3O)c2n1	116 L/kg	11%	31 mL/min/kg	21 µM (≈ 11 µg/mL)	3.2 nM	151 µM (≈ 79.3 µg/mL)	1.5 h	1337 mL/min/kg	6.4 nM
Nc1nc2cc(C[C@@H]3CC[C@@]4(O)[C@@H]3O[C@@H](n3ccc5c(N)ncnc53)[C@@H]4O)ccc2cc1F	111 L/kg	28%	18 mL/min/kg	142 µM (≈ 64 µg/mL)	2.3 nM	163 µM (≈ 73.4 µg/mL)	1.3 h	1029 mL/min/kg	8.3 nM
Cc1cc2ccc(C[C@@H]3CC[C@@]4(O)[C@@H]3O[C@@H](n3ccc5c(N)ncnc53)[C@@H]4O)cc2nc1N	24 L/kg	–	106 mL/min/kg	137 µM (≈ 61.2 µg/mL)	3.2 nM	151 µM (≈ 67.4 µg/mL)	0.8 h	523 mL/min/kg	0.77 nM
Cc1ncnc2c1ccn2[C@@H]1O[C@@H]2[C@H](Cc3ccc4cc(Cl)c(N)nc4c3)CC[C@]2(O)[C@H]1O	43 L/kg	41%	24 mL/min/kg	29 µM (≈ 13.5 µg/mL)	2.5 nM	148 µM (≈ 69 µg/mL)	1.1 h	667 mL/min/kg	6.9 nM
Nc1nc2cc(C[C@@H]3CC[C@@]4(O)[C@@H]3O[C@@H](n3cc(F)c5c(N)ncnc53)[C@@H]4O)ccc2cc1F	34 L/kg	24%	60 mL/min/kg	114 µM (≈ 53.4 µg/mL)	4.6 nM	158 µM (≈ 74 µg/mL)	1 h	541 mL/min/kg	5.6 nM
Nc1nc2cc(C[C@@H]3CC[C@@]4(O)[C@@H]3O[C@@H](n3ccc5c(N)ncnc53)[C@@H]4O)cc(F)c2cc1F	54 L/kg	29%	25 mL/min/kg	83 µM (≈ 38.9 µg/mL)	1.7 nM	171 µM (≈ 80.1 µg/mL)	2.1 h	430 mL/min/kg	5.6 nM
Cc1ncnc2c1ccn2[C@@H]1O[C@@H]2[C@@H](Oc3ccc4cc(F)c(N)nc4c3)CC[C@]2(O)[C@H]1O	30 L/kg	–	16 mL/min/kg	116 µM (≈ 52.4 µg/mL)	38 nM	152 µM (≈ 68.6 µg/mL)	1.5 h	345 mL/min/kg	172 nM
Nc1nc2cc(O[C@@H]3CC[C@@]4(O)[C@@H]3O[C@@H](n3ccc5c(N)ncnc53)[C@@H]4O)ccc2cc1Br	–	–	–	–	> 10 nM	–	–	–	> 10 nM
Cc1ncnc2c1ccn2[C@@H]1O[C@@H]2[C@H](Cc3ccc4cc(F)c(N)nc4c3)CC[C@]2(O)[C@H]1O	20 L/kg	51%	32 mL/min/kg	118 µM (≈ 53 µg/mL)	14 nM	159 µM (≈ 71.5 µg/mL)	1 h	351 mL/min/kg	23 nM
Cc1ncnc2c1ccn2[C@@H]1O[C@@H]2[C@@H](Cc3ccc4cc(Cl)c(N)nc4c3)CC[C@]2(O)[C@H]1O	–	–	–	–	21 nM	–	–	–	26 nM
Nc1nc2cc(O[C@H]3CC[C@@]4(O)[C@@H]3O[C@@H](n3ccc5cncnc53)[C@@H]4O)ccc2cc1Br	–	–	–	–	32 nM	–	–	–	20 nM
CNc1ncnc2c1ccn2[C@@H]1O[C@@H]2[C@H](Cc3ccc4cc(Br)c(N)nc4c3)CC[C@]2(O)[C@H]1O	52 L/kg	20%	31 mL/min/kg	–	9.9 nM	–	1 h	900 mL/min/kg	16 nM
Nc1nc2cc(C[C@@H]3CC[C@@]4(O)[C@@H]3O[C@@H](n3ccc5c(C6CC6)ncnc53)[C@@H]4O)ccc2cc1Br	–	–	–	–	5.3 nM	–	–	–	67 nM
Cc1ncnc2c1ccn2[C@@H]1O[C@@H]2[C@H](Cc3ccc4ccc(N)nc4c3)CC[C@]2(O)[C@H]1O	68 L/kg	–	101 mL/min/kg	164 µM (≈ 70.8 µg/mL)	9.9 nM	181 µM (≈ 78.1 µg/mL)	1.7 h	648 mL/min/kg	< 0.5 nM
Cc1ncnc2c1ccn2[C@@H]1C[C@@H]2[C@@H](Cc3ccc4cc(F)c(N)nc4c3)CC[C@]2(O)[C@H]1O	–	–	–	–	11 nM	–	–	–	63 nM

Compounds with a lower EC50 [5], results first:

Vdu [1]	bioavailability [2]	clearance [3]	solubility at 24 h, 200 µM [4]	EC50 [5]	solubility at 24 h, 200 µM [6]	MRT [7]	CL free [8]	SMILES	EC50 (Z-138)
34 L/kg	2%	22 mL/min/kg	< 1 µM	1.2 nM	158 µM (≈ 74.1 µg/mL)	1.4 h	412 mL/min/kg	Nc1nc2cc(O[C@H]3CC[C@@]4(O)[C@@H]3O[C@@H](n3ccc5c(N)ncnc53)[C@@H]4O)ccc2cc1Cl	7.5 nM
11 L/kg	–	49 mL/min/kg	< 1 µM	0.9 nM	158 µM (≈ 71.5 µg/mL)	0.6 h	289 mL/min/kg	Nc1nc2cc(O[C@H]3CC[C@@]4(O)[C@@H]3O[C@@H](n3ccc5c(N)ncnc53)[C@@H]4O)ccc2cc1F	27 nM
28 L/kg	10%	49 mL/min/kg	< 1 µM	1.2 nM	128 µM (≈ 65.7 µg/mL)	1.8 h	349 mL/min/kg	Nc1nc2cc(O[C@H]3CC[C@@]4(O)[C@@H]3O[C@@H](n3ccc5c(N)ncnc53)[C@@H]4O)ccc2cc1Br	3.7 nM
33 L/kg	77%	24 mL/min/kg	94 µM (≈ 42.1 µg/mL)	0.89 nM	157 µM (≈ 70.3 µg/mL)	1.3 h	374 mL/min/kg	Cc1ncnc2c1ccn2[C@@H]1C[C@@H]2[C@H](Cc3ccc4cc(F)c(N)nc4c3)CC[C@]2(O)[C@H]1O	3.5 nM
83 L/kg	64%	21 mL/min/kg	22 µM (≈ 10.2 µg/mL)	0.87 nM	184 µM (≈ 85.4 µg/mL)	1.7 h	424 mL/min/kg	Cc1ncnc2c1ccn2[C@@H]1C[C@@H]2[C@H](Cc3ccc4cc(Cl)c(N)nc4c3)CC[C@]2(O)[C@H]1O	2.2 nM
29 L/kg	19%	25 mL/min/kg	121 µM (≈ 56.4 µg/mL)	0.74 nM	164 µM (≈ 76.5 µg/mL)	1.3 h	1476 mL/min/kg	Nc1nc2cc(C[C@@H]3CC[C@@]4(O)[C@@H]3C[C@@H](n3cc(F)c5c(N)ncnc53)[C@@H]4O)ccc2cc1F	2.3 nM
82 L/kg	10%	25 mL/min/kg	35 µM (≈ 17.9 µg/mL)	1.3 nM	162 µM (≈ 82.8 µg/mL)	1.5 h	940 mL/min/kg	Nc1nc2cc(C[C@@H]3CC[C@@]4(O)[C@@H]3O[C@@H](n3ccc5c(N)ncnc53)[C@@H]4O)ccc2cc1Br	1.7 nM
